Measured values published in publication PMC7495461 (ACS Omega, 2020).

Legend:
HepG2 cells [1] = experiment: MTT cell viability assay; assay type: cell-based; settings: Homo sapiens, HepG2, 48 h, read-out: HepG2 IC50
Outline: (§1)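 MCF-7 or HepG2 cells were seeded at 8000–9000 cells/well. After 10 h they were exposed to test compound (0.1–80 μM) for 48 h at 37 °C in a humidified CO2 incubator. Medium was replaced with MTT (from a 5 mg/mL PBS pH 7.4 stock) in DMEM for 4–5 h. Formazan was dissolved in DMSO and absorbance read at 570/590 nm. Percent viability was used to derive IC50, with mean ± SD of n = 3 and paclitaxel as positive control.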

MARK4 = biological target: T1, MARK4 (Homo sapiens, UniProt Q96L34); experiment: MARK4 enzyme inhibition assay; assay type: biochemical
T1 sequence (Q96L34 1-752): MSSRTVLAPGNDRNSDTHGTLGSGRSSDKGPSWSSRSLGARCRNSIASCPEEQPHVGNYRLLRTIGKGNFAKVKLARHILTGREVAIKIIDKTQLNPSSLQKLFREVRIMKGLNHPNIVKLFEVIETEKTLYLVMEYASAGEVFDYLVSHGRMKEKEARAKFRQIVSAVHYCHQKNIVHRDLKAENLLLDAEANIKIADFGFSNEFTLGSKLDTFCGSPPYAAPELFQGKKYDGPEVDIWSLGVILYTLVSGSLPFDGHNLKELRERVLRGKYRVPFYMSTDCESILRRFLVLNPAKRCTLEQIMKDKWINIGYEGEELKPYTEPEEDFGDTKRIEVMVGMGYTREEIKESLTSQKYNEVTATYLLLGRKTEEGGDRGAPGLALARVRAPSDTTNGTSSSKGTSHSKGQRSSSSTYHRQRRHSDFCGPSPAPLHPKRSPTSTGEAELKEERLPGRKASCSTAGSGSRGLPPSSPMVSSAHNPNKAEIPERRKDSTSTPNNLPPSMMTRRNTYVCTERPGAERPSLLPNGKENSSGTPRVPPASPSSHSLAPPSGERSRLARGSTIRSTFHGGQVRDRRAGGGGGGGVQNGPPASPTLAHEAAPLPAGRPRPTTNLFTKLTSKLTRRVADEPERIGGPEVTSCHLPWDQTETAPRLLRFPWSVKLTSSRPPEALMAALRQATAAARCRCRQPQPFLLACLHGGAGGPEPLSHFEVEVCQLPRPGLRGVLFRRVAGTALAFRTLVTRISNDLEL

MCF-7 cells [2] = experiment: MTT cell viability assay; assay type: cell-based; settings: Homo sapiens, MCF7, 48 h, read-out: MCF-7 IC50
Outline: as §1

HepG2 cells [3] = experiment: Apoptosis assay; assay type: cell-based, human; settings: IC50 dose, 10 h, Annexin-V/PI
Outline: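 HepG2 cells were seeded at 2.5 × 10^5 cells/well in six-well plates and grown to 80% confluency. They were treated for 10 h at 37 °C, with media-only controls. Cells were trypsinized, washed three times with PBS and stained with FITC-Annexin-V and PI in Annexin binding buffer. About 10,000 events per sample were acquired by flow cytometry. Measurements were duplicate ± SD, with unpaired t-test against vehicle control.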

MCF-7 cells [4] = experiment: Estimation of ROS production; assay type: cell-based, human; settings: MCF-7, IC50 dose, 5–6 h, vs vehicle control
Outline: (§2)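 MCF-7 or HepG2 cells were plated at 2.5 × 10^5 cells/well, treated next day for 5–6 h, with H2O2 as positive control. They were loaded with 10 μM DCFDA for 30 min at 37 °C in the dark, then trypsinized and pelleted. DCF fluorescence was read by spectrofluorimeter (ex 485, em 500–550 nm). Measurements were triplicate, with unpaired t-test against vehicle control.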

HEK293 cells = experiment: MTT cell viability assay, noncancerous cells; assay type: cell-based, human; settings: up to 100 μM, 48 h
Outline: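 HEK293 cells were exposed to increasing test compound concentrations for 48 h. Viability was expressed as viable cells as a percentage of untreated control. Data are mean ± SD, n = 3.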

HepG2 cells [5] = experiment: Estimation of ROS production; assay type: cell-based, human; settings: HepG2, IC50 dose, 5–6 h, vs vehicle control
Outline: as §2

SMILES	IC50 (HepG2 cells [1]) [µM]	IC50 (MARK4) [µM]	IC50 (MCF-7 cells [2]) [µM]	MARK4 inhibition at a single dose (MARK4; single dose of 20 μM, initial screening)	apoptosis induced, % of HepG2 cells (HepG2 cells [3]) [%]	DCF fluorescence (level of ROS production) (MCF-7 cells [4])	viability of noncancerous cells (HEK293) (HEK293 cells)	DCF fluorescence (level of ROS production) (HepG2 cells [5])
COc1ccc(C(=NO)n2c([N+](=O)[O-])cnc2C)cc1 [Compound 4b, N-[(4-Methoxyphenyl)(2-methyl-5-nitro-1H-imidazol-1-yl)methylidene]hydroxylamine]	32.7	> 20	34.4	–	–	–	–	–
CCOc1ccc(C(=NO)n2c([N+](=O)[O-])cnc2C)cc1 [Compound 4d, N-[(4-Ethoxyphenyl)(2-methyl-5-nitro-1H-imidazol-1-yl)methylidene]hydroxylamine]	35.4	> 20	33.3	–	–	–	–	–
CCc1ccc(C(=NO)n2c([N+](=O)[O-])cnc2C)cc1 [Compound 4e, N-[(4-Ethylphenyl)(2-methyl-5-nitro-1H-imidazol-1-yl)methylidene]hydroxylamine]	21.5	18.5	23.3	–	–	–	–	–
Cc1ncc([N+](=O)[O-])n1C(=NO)c1ccc([N+](=O)[O-])cc1 [Compound 4g, N-[(2-Methyl-5-nitro-1H-imidazol-1-yl)(4-nitrophenyl)methylidene]hydroxylamine]	25.3	16.2	22.5	–	–	–	–	–

Further lines, with some results ahead:

IC50 (HepG2 cells [1]) [µM]	IC50 (MARK4) [µM]	IC50 (MCF-7 cells [2]) [µM]	MARK4 inhibition at a single dose (MARK4; single dose of 20 μM, initial screening)	SMILES	apoptosis induced, % of HepG2 cells (HepG2 cells [3]) [%]	DCF fluorescence (level of ROS production) (MCF-7 cells [4])	viability of noncancerous cells (HEK293) (HEK293 cells)	DCF fluorescence (level of ROS production) (HepG2 cells [5])
38.5	> 20	37.3	–	Cc1ncc([N+](=O)[O-])n1C(=NO)c1ccccc1 [Compound 4a, N-[(2-Methyl-5-nitro-1H-imidazol-1-yl)(phenyl)methylidene]hydroxylamine]	–	–	–	–
33.2	> 20	32.5	–	Cc1ccc(C(=NO)n2c([N+](=O)[O-])cnc2C)cc1 [Compound 4c, N-[(2-Methyl-5-nitro-1H-imidazol-1-yl)(4-methylphenyl)methylidene]hydroxylamine]	–	–	–	–
24.8	> 20	28.8	–	Cc1ncc([N+](=O)[O-])n1C(=NO)c1ccc(Cl)cc1 [Compound 4f, N-[(4-Chlorophenyl)(2-methyl-5-nitro-1H-imidazol-1-yl)methylidene]hydroxylamine]	–	–	–	–
5.99	1.47	3.74	significant inhibition	Cc1ncc([N+](=O)[O-])n1C(=NO)c1ccccc1C(F)(F)F [Compound 4h, N-{(2-Methyl-5-nitro-1H-imidazol-1-yl)[2-(trifluoromethyl)phenyl]methylidene}hydroxyl Amine]	20.8	decreases	did not affect the viability	decreases
